Compound activity (PubChem)
NR2E3 ag-1: NR2E3 (human) agonism. Q9Y5X4. GST-NR2E3/biotin-RetCOR TR-FRET, 1536-well. inhibition of corepressor binding, % at 4.78 µM. actives 0.12% (n = 320,000);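 active = percent inhibition above the cutoff of mean plus 3 SD of all tested compounds, set per screening campaign, cut at about 20% in these data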;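 note: 0% = DMSO wells and 100% = biotin wells as full block of FRET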
Target sequence (Q9Y5X4 whole entry, looked up): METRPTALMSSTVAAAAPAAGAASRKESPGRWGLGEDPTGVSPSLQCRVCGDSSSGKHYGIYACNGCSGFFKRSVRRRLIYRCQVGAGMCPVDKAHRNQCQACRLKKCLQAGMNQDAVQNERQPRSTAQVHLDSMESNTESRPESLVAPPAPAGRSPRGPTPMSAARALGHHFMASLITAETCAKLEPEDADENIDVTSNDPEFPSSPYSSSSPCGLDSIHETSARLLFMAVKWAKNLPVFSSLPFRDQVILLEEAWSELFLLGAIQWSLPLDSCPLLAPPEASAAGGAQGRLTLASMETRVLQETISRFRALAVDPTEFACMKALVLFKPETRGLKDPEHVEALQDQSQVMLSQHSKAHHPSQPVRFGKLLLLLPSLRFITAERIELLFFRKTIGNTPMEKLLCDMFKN
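Test system: GST-NR2E3 and biotin-RetCOR proteins | Quantity: 1.35 nM GST-tagged NR2E3 final | Medium: Tris pH 7.5 | Also added: 7 nM biotin-RetCOR | Dosing: Compound at 4.8 µM, single dose | Timing: 5 h at 4 °C | Detection: Time-resolved FRET | Read-out basis: Percent inhibition | Benchmarks: Biotin wells as high control, 0.6% DMSO wells as low control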
PG9 binder: binds the HIV-1 gp120 antibody PG9. TR-FRET gp120-PG9 antibody binding. inhibition, % at 6.7 µM. actives 0.43% (n = 360,000). AID 624416; in the data active = inhibition above about 8.5%
NR2E3 ag-2: activates human NR2E3 receptor | CHO-S Gal4-NCOR/VP16-NR2E3 two-hybrid, luciferase | actives 0.35% (n = 360,000) | inhibition of corepressor binding, % at 3.98 µM | Q9Y5X4 | AID 602229;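 active = inhibition above the mean of all tested compounds plus 3 SD, cut at about 70% in these data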;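 note: 0% = DMSO with NR2E3 transfected cells and 100% = cells lacking NR2E3 construct; higher means lower luciferase signal from less NR2E3 corepressor binding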
Rev-erbA mod: modulates human Rev-erb alpha binding to DNA; P20393; Rev-erbα–FITC-DNA binding, fluorescence polarization, 90 min; activity, % at 10 µM; actives 0.79% (n = 370,000); AID 1259318;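 active = activity above about 14%, limit read from the data; passing the limit was not always enough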;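 note: 0% = DMSO wells with 35 nM protein and 100% = DMSO wells with 750 nM protein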
GalR3 antag: human GalR3 antagonism | O60755 | HEK293 GalR3-CNG cAMP membrane potential fluorescence; galR3 body fused to GalR1 C-terminus | inhibition, % at 3 µM | actives 0.44% (n = 360,000);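 active = inhibition above the screen-wide average plus 3 SD, cut at about 13% in these data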;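 note: forskolin and galanin both at EC90 stimulate the cells; cAMP rise reported by CNG channel membrane potential dye signal; 0% = forskolin plus galanin with DMSO and 100% = forskolin alone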
Target sequence (O60755 1-299 limits assumed): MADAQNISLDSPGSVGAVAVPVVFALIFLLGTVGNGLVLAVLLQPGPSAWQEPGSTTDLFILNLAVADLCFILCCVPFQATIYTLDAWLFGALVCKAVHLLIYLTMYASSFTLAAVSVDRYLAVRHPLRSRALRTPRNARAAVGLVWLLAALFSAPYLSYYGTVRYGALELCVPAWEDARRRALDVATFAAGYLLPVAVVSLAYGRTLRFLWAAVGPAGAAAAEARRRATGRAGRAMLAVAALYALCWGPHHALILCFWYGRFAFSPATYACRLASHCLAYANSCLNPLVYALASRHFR
PG9 binder conf: PG9 antibody binding, confirmed; inhibition, % at 6.7 µM; shares compounds with PG9 binder; TR-FRET PG9 antibody binding, biochemical; actives 90% (n = 1,500); in the data active = inhibition above about 9%
PGV04 counter: binds control antibody PGV04 in PG9 binder counter-screen; inhibition, % at 6.7 µM; actives 95% (n = 1,500); TR-FRET PGV04 antibody-gp120 binding, biochemical; shares compounds with PG9 binder; in the data active = inhibition above about 9.5%
PG9 binder DR: small molecules binding HIV-1 gp120 antibody PG9 | IC50, µM | shares compounds with PG9 binder | TR-FRET PG9 antibody-gp120 binding inhibition | 95 tested, under 10 active; in the data active = IC50 below about 10 µM
PGV04 DR counter: counter-screen for PG9 binders: binding to control antibody PGV04. shares compounds with PG9 binder. TR-FRET binding to control antibody PGV04. IC50, µM. actives 20% (n = 95). AID 651937
PG126 DR counter: binds control antibody PG126 in PG9 counter-screen | shares compounds with PG9 binder | TR-FRET binding to antibody PG126, counterscreen | IC50, µM | actives 20% (n = 95) | AID 651939
* = called active by the depositor; i = inactive; / = no result given. Hits are enriched below; roughly 1.8% of the tested compounds scored in any of these assays. Cut-off read from the data, not from the text of the source, unless noted: active = IC50 below about 9 µM; inactive = the rest.

SMILES | NR2E3 ag-1 | PG9 binder | NR2E3 ag-2 | Rev-erbA mod | GalR3 antag | PG9 binder conf | PGV04 counter | others
CCN(CC)CCNC(=O)c1cc(-c2ccc(Br)s2)nc2ccccc12 | 7 | 15* | 13 | 1 | -9 | 26* | 50*
COc1ccc([C@H]2C[C@H](O)[C@@H](n3cc(C4CC4)nn3)CN2Cc2cccs2)cc1 | / | 0 | 5 | -3 | 5 | / | /
O=C(C1=C(O)C(=O)N(Cc2cccnc2)C1c1cccc(Oc2ccccc2)c1)c1ccco1 (centres undefined) | / | 13* | -10 | -6 | -6 | 19* | 28*
Cc1cc(=O)[nH]c(SCC(=O)Nc2ccc(Cl)cc2)n1 | / | / | / | 0 | / | / | /
O=C(NCCc1ccccc1F)c1cc2ccccn2n1 | / | / | / | -3 | / | / | /
COc1ccc(C(=O)COC(=O)c2ccc(-n3cnnn3)cc2)c(OC)c1 | 6 | 24* | 8 | 14 | -4 | 36* | 44*
COC(=O)c1ccccc1NC(=O)c1cccc(NC(=O)CSCc2ccccc2)c1C | 4 | 33* | 24 | 15 | -5 | 28* | 43*
O=C(Nc1ccc(F)cc1)Nc1c(-c2ccc(C(F)(F)F)cc2)nc2ncccn12 | / | / | / | -4 | / | / | /
COc1ccc(S(=O)(=O)NNC(=O)c2csc(-n3nc(C)cc3C(F)(F)F)n2)cc1OC | -3 | 10* | 5 | -5 | -3 | 7 | 11*
O=C(NCc1ccccc1)OCCN1C(=O)CCC12CCC(c1ccccc1)CC2 (centres undefined) | / | / | / | -4 | / | / | /
COc1cccc(OCCSc2nc3ccccc3c(=O)[nH]2)c1 | 6 | 24* | -9 | 21 | 0 | 23* | 31*
Cc1ccc(CNC(=O)CCS(=O)(=O)c2cc3c(cc2Br)CCN3C(=O)C2CC2)o1 | / | / | / | 1 | / | / | /
Cc1ccc2nc(-c3ccccc3)c(Cc3cccc(Cl)c3)n2c1 | / | 0 | -75 | 0 | -4 | / | /
CCC(=O)c1ccc(OCC(=O)c2ccc3c(c2)NC(=O)CO3)cc1 | -1 | 16* | -11 | 15 | 2 | 38* | 38* | PG9 binder DR=>67;PGV04 DR counter=i;PG126 DR counter=i
CCOC(=O)[C@]12CCCC3=C1N(CCC3)C(=O)[C@@H](CC(=O)NCc1cccc(C(F)(F)F)c1)C2 | / | / | / | 5 | / | / | /
CCn1cnc2sc(C(=O)Nc3ccccc3OC)c(C)c2c1=O | -113 | 53* | 6 | 3 | -1 | 46* | 65*
O=c1c2ccccc2n2c(-c3ccc(C(F)(F)F)cc3)nnc2n1Cc1ccccc1 | 0 | -1 | -24 | -2 | -2 | / | /
CCOC(=O)Cn1c(=O)c(-c2ccccc2N)nc2ccccc21 | 0 | 0 | -7 | 4 | 0 | / | /
O=C(O)C[C@H](O)C(=O)O | / | / | / | -5 | / | / | /
O=C(Cn1cnc2ccccc2c1=O)Nc1nc2ccccc2s1 | 5 | 18* | 14 | 3 | -4 | 21* | 28*
Cc1ccccc1Cn1cc(CN2[C@H](C)COc3cc(Br)ccc3S2(=O)=O)nn1 | / | / | / | 0 | / | / | /
Cc1cccc(NC(=O)CNC(=O)CCc2nc3sc4c(c3c(=O)[nH]2)CCCC4)c1C | 2 | 22* | -5 | -16 | -2 | 21* | 40*
Cc1nc2c(c(=O)c3ccccc3n2C)c(=O)n1C1CCCC1 | / | -1 | / | -3 | 2 | / | /
CCOC(=O)[C@H](CCc1ccccc1)N[C@@H](C)C(=O)N1C(=O)N(C)C[C@H]1C(=O)O | / | / | / | 1 | / | / | /
COc1ccc(N=Cc2c(O)c3ccccc3oc2=O)cc1 | -1 | 32* | -31 | 3 | -4 | 27* | 39*
SMILES | NR2E3 ag-1 | PG9 binder | NR2E3 ag-2 | Rev-erbA mod | GalR3 antag | PG9 binder conf | PGV04 counter | others
O=C(Nc1ccccc1-c1nc2ccccc2s1)c1ccco1 | 6 | 7 | -16 | 5 | -4 | / | /
Cc1cc(N2C(=O)C(O)=C(C(=O)c3ccco3)C2c2ccc(O)cc2)no1 (centres undefined) | 10 | 3 | -34 | 7 | -3 | / | /
O=C(Nc1ccc2c(c1)OCO2)C1CCN(c2ccc(S(=O)(=O)N3CCOCC3)cc2)CC1 | 0 | 16* | -4 | 0 | -6 | 27* | 25* | PG9 binder DR=>67;PGV04 DR counter=i;PG126 DR counter=i
O=C(O)CCSc1ccc2ccccc2n1 | 15 | 18* | -47 | -3 | -3 | 19* | 20*
CCc1cccc2c(C(C)c3ccccc3O)c[nH]c12 (centres undefined) | / | / | / | 3 | / | / | /
CSc1ccccc1-c1n[nH]c(=S)o1 | / | 35* | -3 | -3 | 8 | 40* | 52*
COc1ccc(-c2cc(-c3nnc(SCC(=O)Nc4ccc(-c5nc6ccc(C)cc6s5)cc4)n3N)[nH]n2)cc1 | / | / | / | 11 | / | / | /
COC(=O)c1ccc(NC(=O)c2ccc(NC(=O)c3ccco3)cc2)cc1 | -34 | 19* | -3 | 3 | 0 | 17* | 11* | PG9 binder DR=i;PGV04 DR counter=>67;PG126 DR counter=>67
Cc1nc(SCC(=O)Nc2cc(C(N)=O)cc(C(N)=O)c2)c2c(C)c(C)sc2n1 | 14 | 11* | -67 | 8 | -1 | 18* | 36*
CCOc1cccc(-c2nn3c(-c4ccco4)nnc3s2)c1 | 6 | 12* | -23 | 0 | -4 | 39* | 29* | PG9 binder DR=>67;PGV04 DR counter=>67;PG126 DR counter=>67
COc1ccc(S[C@]2(C(=O)N3CCOCC3)CC(=O)N(P(=O)(OC)OC)[C@@H]2c2ccc(OC)cc2)cc1 | / | / | / | -4 | / | / | /
Cc1ccccc1-c1n[nH]c(=S)o1 | 6 | 35* | -34 | / | 0 | 35* | 47*
CCc1csc(N2[C@H](CN(CCOC)S(=O)(=O)c3ccccc3[N+](=O)[O-])[C@H](c3ccccc3)[C@@H]2CO)n1 | / | / | / | 10 | / | / | /
Cc1cc2cc3c(cc2nc1SCC(=O)OC(C)C)OCCO3 | 5 | 17* | -2 | 10 | -1 | 23* | 26*
CC1(C)N=C(N)N=C(N)N1c1ccccc1 | -3 | -2 | 16 | -4 | -2 | / | /
Cc1cc(C(C)(C)C)ccc1OCCCCN1CCCC1 | 0 | 1 | 19 | 1 | 3 | / | /
CCOC(=O)[C@H](CCc1ccccc1)N[C@H]1CCCN2CCC[C@@H](C(=O)O)N2C1=O | / | / | / | 6 | / | / | /
